Assay [1] is filed under the species Homo sapiens. The experiment in a line: In vitro antiproliferative effect against growth rate of H. Ep.2 cells at 100 uM concentration. In kind it is functional. In outline:
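H.Ep.2 cells receive compound at 100 μM. Growth is read by crystal violet A560-570 at days 0, 2 and 5 and expressed as growth rate, the slope of semilog cell number versus time as a percent of control.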

In assay [2] the test system is Human betaherpesvirus 5. The experiment in a line: Concentration required to decrease the growth rate to 50% of control was evaluated against HCMV by using plaque reduction assay. Type of assay: functional, organism-based. A digest of the protocol:
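HFF monolayers infected with about 50 PFU of HCMV Towne strain (plaque-purified P0 isolate) in a 0.2 mL inoculum. Compounds are dissolved in the overlay medium and plaques are counted. Percent inhibition is regressed linearly against log concentration to give the IC50. Acyclovir or ganciclovir serves as positive control. Values are averages of two to seven experiments.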
For orientation: In a plaque reduction assay, fewer plaques than in the control indicate reduced infectivity or spread.

Assay [3] is described as follows: Cytotoxicity of compound was determined visually in human diploid fibroblasts (HFF). In outline: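 HFF cells are grown in MEM(E) with 10% FBS. Drug-induced cytopathology in uninfected cells of the HCMV plaque assay is scored 0 to 4+ at 35- and 60-fold magnification on the day of plaque staining. IC50 comes from regression against log concentration.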
The subject of assay [4] is L1210. Nature of the assay: In vitro antiproliferative effect against growth rate of L1210 cells at 100 uM concentration. In kind it is functional, Mus musculus. A digest of the protocol:
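L1210 cells are held in static suspension in Fischer's medium with compound at 100 μM. Cell counts are taken at 0, 48 and 96 h. Growth rate is the semilog slope versus time as a percent of control.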

Assay [5] concerns Human alphaherpesvirus 1. The experiment in a line: Concentration required to decrease the growth rate to 50% of control was evaluated against HSV-1 by using enzyme immunoassay.
Assay [6] deals with L1210. The experiment in a line: Concentration required to decrease the growth rate to 50% of control was evaluated by determining their ability to inhibit growth of L1210 cells in vitro. Type of assay: functional, cell-based. The note with it: Mus musculus. In outline:
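L1210 cells are grown in static suspension in Fischer's medium. Cell number is counted at 0, 48 and 96 h across a range of compound concentrations. Growth rate is the semilog slope as a percent of control; the 48–96 h rate is used if growth slowed. IC50 is the concentration giving 50% of control growth rate.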

Assay [7] deals with KB. Nature of the assay: Cytotoxicity of compound was determined by assaying cell growth in human neoplastic cell line(KB). Type of assay: functional, cell-based. In outline: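 KB cells (human epidermoid oral carcinoma) are grown in MEM(H) with 5% FBS. Growth is measured spectrophotometrically by crystal violet staining two days after drug treatment. IC50 comes from linear regression of percent inhibition against log concentration.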

For assay [8], the species on record is Homo sapiens. The experiment in a line: Concentration required to decrease the growth rate to 50% of control was evaluated by determining their ability to inhibit growth of H.Ep.2 cells in vitro. Type of assay: functional, cell-based. The note with it: HEp-2. In outline:
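H.Ep.2 cells are grown in MEM (Earle's salts) with 15% bovine calf serum under 5% CO2, and 2000 cells/well are plated in MEM with 5% serum. Compounds are added 1 day later. Growth is read by crystal violet staining (A560-570) at days 0, 2 and 5 after addition. Growth rate is Td(control)/Td(treated), and IC50 is the concentration halving growth rate.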

Assay [9] concerns Human betaherpesvirus 5. The experiment in a line: Concentration required to decrease the growth rate to 50% of control was evaluated against HCMV by using yield reduction assay. Type of assay: functional.

Bounds are passed on as bounds.

For orientation: IC50 means the concentration that inhibits the measured activity by half. Take `Nc1nncc2c1ccn2C1O[C@H](CO)[C@@H](O)[C@H]1O` (stereo partly drawn): the Control in assay [1] is 93%; in [4], 100%. Further, the IC50 in assay [2], in assay [3] and in assay [5] was over 100 µM throughout.

Regarding `Nc1nncc2c1ccn2C1O[C@H](CO)[C@@H](O)[C@@H]1O` (stereo partly drawn), the IC50 in [6], in assay [2], in [3] and in assay [5] was over 100 µM each time. In addition, the Control in assay [4] is recorded as 88%.

One may read the IC90 as the point of the concentration-response curve where the effect stands at 90%. Low readings indicate greater potency, high ones weaker potency. In [1], `Nc1nncc2c1c(Br)cn2C1O[C@H](CO)[C@@H](O)[C@H]1O` (stereo partly drawn) gave an Of control of 6%. The IC50 in [7] worked out at 12 µM; in assay [6], 24 µM; in assay [2], 90 µM; in assay [8], 5.2 µM; in [3], 100 µM; in [5], 30 µM. In [9], this compound showed an IC90 of 2.2 µM. The compound also registered a Control in [4] of 9%.

On to `Nc1ncnc2c1c(Br)cn2[C@@H]1O[C@H](CO)[C@@H](O)[C@H]1O`, for which the IC50 turned out to be 3 µM in [7], 0.6 µM in assay [2], 1.2 µM in assay [3] and 4 µM in assay [5]. In [9], this compound yielded an IC90 of 3.5 µM. Also, the Control in [4] turned out to be 9%.

As for `Nc1nc2c(ncn2COCCO)c(=O)[nH]1` [ACYCLOVIR], the IC50 was over 100 µM in [7], over 100 µM in assay [3] and 3.4 µM in [5]. In [9], this compound had an IC90 of 90 µM.

In the case of `Nc1nc2c(ncn2COC(CO)CO)c(=O)[nH]1` [GANCICLOVIR], the figures for the IC50 in assay [7], in [2] and in assay [3] were over 100 µM, 8.4 µM and over 100 µM, respectively. In assay [9], this compound returned a concentration for an effect of 90% (IC90) of 1.8 µM.

In turn, `Nc1ncnc2c1ccn2[C@@H]1O[C@H](CO)[C@@H](O)[C@H]1O` [TUBERCIDIN] returned an Of control in [1] of 0%. Also, the IC50 came out at 1 µM in [7], 0.06 µM in [8] and 0.4 µM in assay [3]. The Control in assay [4] stood at 0%.

The values are drawn from ChEMBL document CHEMBL1126319, “Synthesis, antiproliferative, and antiviral activity of certain 4-aminopyrrolo[2,3-d]pyridazine nucleosides: an entry into a novel series of adenosine analogues” (J Med Chem, 1992).
